Test results taken from ChEMBL document CHEMBL3352617, “Discovery of 9-(1-phenoxyethyl)-2-morpholino-4-oxo-pyrido[1,2-a]pyrimidine-7-carboxamides as oral PI3Kβ inhibitors, useful as antiplatelet agents” (Bioorg Med Chem Lett, 2014).
pIC50: −log10 of the molar value. Converted amounts (≈) assume the structure as drawn. The source made the active and inactive calls. No cut-off for these calls is given here.

Columns and labels:
[1] = Volume of distribution in iv dosed healthy volunteers; type: ADME, organism-based; settings: human, in vivo
[2] = Fraction unbound in human plasma after 18 hrs at 37 degC after 18 hrs; type: ADME, cell-free
Procedure, shortened: (§1)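 Human and dog plasma. Fraction unbound measured by equilibrium dialysis, 18 h at 37 °C, reported as % unbound.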

[3] = Apparent permeability across apical to basolateral side of human Caco2 cells at 10 uM at pH 6.5 by LC-tandem MS analysis; type: ADME, cell-based; settings: Caco-2, pH 6.5
Procedure, shortened: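 Caco-2 monolayers, apical-to-basolateral transport at pH 6.5. Result given as apparent permeability (Papp).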

[4] = Fraction unbound in dog plasma after 18 hrs at 37 degC after 18 hrs; type: ADME, cell-free, Canis lupus familiaris; procedure, shortened: as §1
[5] = Volume of distribution at steady state in Beagle dog at 1 umol/kg, iv and 2 umol/kg, po; type: ADME, organism-based, Canis lupus familiaris; settings: in vivo, read-out: Vdss
Procedure, shortened: (§2)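 Fasted male Beagle dogs dosed iv or po (iv N = 5, po N = 4). Plasma concentrations analysed by noncompartmental analysis to give CL, Vss and oral F.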

[6] = Clearance in Beagle dog at 1 umol/kg, iv and 2 umol/kg, po; type: ADME, organism-based, Canis lupus familiaris; settings: in vivo; procedure, shortened: as §2
[7] = Half life in human hepatocytes at 2 uM by LCMS analysis; type: ADME, cell-based, Hepatocyte
Procedure, shortened: (§3)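 Test compound incubated with human hepatocytes. Intrinsic clearance and half-life derived from compound disappearance.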

[8] = Half life in iv dosed healthy volunteers plasma; type: ADME, organism-based; settings: human
[9] = Lipophilicity, log D of the compound at pH 7.4 by HPLC method; type: physicochemical; settings: buffer
Procedure, shortened: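 LogD measured experimentally at pH 7.4 by an HPLC method.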

Hepatocyte = test: Intrinsic clearance in human hepatocytes at 2 uM by LCMS analysis; type: ADME, cell-based; procedure, shortened: as §3
[10] = Antiplatelet activity against human platelet assessed as inhibition of ADP-induced whole blood aggregation by impedance aggregometry
[11] = Solubility of the compound in DMSO/HBSS at pH 7.4; type: physicochemical
Procedure, shortened: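 Compound from DMSO stock added to HBSS buffer. Solubility measured at pH 7.4.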

[12] = Antiplatelet activity against human platelet assessed as inhibition of collagen-induced platelet rich plasma aggregation by light transmission aggregometry; type: functional, cell-free
Procedure, shortened: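 Human platelet rich plasma stimulated with collagen. Aggregation read by light transmission aggregometry in an in-house 96-well plate format.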

Canis familiaris [13] = test: Inhibition of ADP-induced platelet aggregation in iv dosed Beagle dog assessed as blood loss volume; type: organism-based, Canis lupus familiaris; settings: in vivo
Procedure, shortened: (§4)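 Anaesthetized dogs in a modified Folts' model. Saline vehicle given first, then consecutive iv doses over 30 min periods (bolus 0.03–1.3 µg/kg plus infusion 0.005–0.24 µg/kg/min). Measured: cyclic flow reductions, bleeding time, blood loss, ex vivo ADP-induced whole blood aggregation (Multiplate), and plasma exposure, related by PKPD.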

[14] = biological target: Sodium channel protein type 2 subunit alpha (Homo sapiens) (UniProt Q99250); test: Inhibition of human Nav1.2 channel expressed in CHO cells at 20.4 +/- 2.4 uM by patch clamp assay; type: cell-based
[15] = Oral bioavailability in Beagle dog at 2 umol/kg; type: ADME, organism-based, Canis lupus familiaris; settings: in vivo; procedure, shortened: as §2
[16] = biological target: T1, A-type voltage-gated potassium channel KCND3 (Homo sapiens, UniProt Q9UK17); test: Inhibition of human Kv4.3 channel expressed in CHO cells at 20.4 +/- 2.4 uM by patch clamp assay; type: cell-based
T1 sequence (Q9UK17 whole entry): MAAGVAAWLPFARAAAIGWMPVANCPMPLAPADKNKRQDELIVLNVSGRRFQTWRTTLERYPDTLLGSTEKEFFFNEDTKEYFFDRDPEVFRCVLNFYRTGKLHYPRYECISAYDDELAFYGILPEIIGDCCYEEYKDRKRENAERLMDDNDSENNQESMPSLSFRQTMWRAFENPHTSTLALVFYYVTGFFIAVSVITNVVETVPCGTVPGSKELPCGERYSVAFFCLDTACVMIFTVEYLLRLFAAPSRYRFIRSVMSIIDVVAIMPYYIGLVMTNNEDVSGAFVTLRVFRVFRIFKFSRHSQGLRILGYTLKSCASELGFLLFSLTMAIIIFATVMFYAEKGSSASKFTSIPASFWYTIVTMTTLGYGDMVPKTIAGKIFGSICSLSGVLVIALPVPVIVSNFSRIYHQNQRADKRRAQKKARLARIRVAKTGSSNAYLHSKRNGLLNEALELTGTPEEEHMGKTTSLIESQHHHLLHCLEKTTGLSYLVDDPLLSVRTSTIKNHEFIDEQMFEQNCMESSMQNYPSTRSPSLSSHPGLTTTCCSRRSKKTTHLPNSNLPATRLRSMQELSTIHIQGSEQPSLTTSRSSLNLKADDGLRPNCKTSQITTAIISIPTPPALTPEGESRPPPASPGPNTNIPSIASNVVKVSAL

[17] = biological target: Sodium channel protein type 5 subunit alpha (Homo sapiens, UniProt Q14524); test: Inhibition of human Nav1.5 channel expressed in CHO cells at 20.4 +/- 2.4 uM by patch clamp assay; type: cell-based
[18] = biological target: Voltage-dependent L-type calcium channel subunit beta-2 (Homo sapiens) (UniProt Q08289); test: Inhibition of human CACNB2 channel expressed in CHO cells at 20.4 +/- 2.4 uM by patch clamp assay; type: cell-based
Rattus norvegicus = organism: Rattus norvegicus; test: Effect on insulin resistance in Sprague-Dawley rat assessed as HOMA-index at maximum compound concentration; type: ADME, organism-based; settings: in vivo
Procedure, shortened: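 Sprague-Dawley rats given compound. Relative HOMA insulin resistance index (plasma glucose × plasma insulin) compared with baseline and related to plasma concentration.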

[19] = biological target: Voltage-dependent N-type calcium channel subunit alpha-1B (Homo sapiens) (UniProt Q00975); test: Inhibition of human Cav2.2 channel expressed in CHO cells at 20.4 +/- 2.4 uM by patch clamp assay; type: cell-based
Canis familiaris [20] = organism: Canis familiaris; test: Ex vivo antiplatelet activity in Beagle dog assessed as inhibition of ADP-induced platelet aggregation; type: functional, Canis lupus familiaris; procedure, shortened: as §4
[21] = biological target: Voltage-dependent L-type calcium channel subunit alpha-1C (Homo sapiens, UniProt Q13936); test: Inhibition of human CACNA1C channel expressed in CHO cells at 20.4 +/- 2.4 uM by patch clamp assay; type: cell-based
[22] = biological target: T2, Phosphatidylinositol 4,5-bisphosphate 3-kinase catalytic subunit delta isoform (Homo sapiens, UniProt O00329); test: Inhibition of human recombinant PI3Kdelta assessed as PIP3 production by AlphaScreen assay
T2 sequence (O00329 whole entry): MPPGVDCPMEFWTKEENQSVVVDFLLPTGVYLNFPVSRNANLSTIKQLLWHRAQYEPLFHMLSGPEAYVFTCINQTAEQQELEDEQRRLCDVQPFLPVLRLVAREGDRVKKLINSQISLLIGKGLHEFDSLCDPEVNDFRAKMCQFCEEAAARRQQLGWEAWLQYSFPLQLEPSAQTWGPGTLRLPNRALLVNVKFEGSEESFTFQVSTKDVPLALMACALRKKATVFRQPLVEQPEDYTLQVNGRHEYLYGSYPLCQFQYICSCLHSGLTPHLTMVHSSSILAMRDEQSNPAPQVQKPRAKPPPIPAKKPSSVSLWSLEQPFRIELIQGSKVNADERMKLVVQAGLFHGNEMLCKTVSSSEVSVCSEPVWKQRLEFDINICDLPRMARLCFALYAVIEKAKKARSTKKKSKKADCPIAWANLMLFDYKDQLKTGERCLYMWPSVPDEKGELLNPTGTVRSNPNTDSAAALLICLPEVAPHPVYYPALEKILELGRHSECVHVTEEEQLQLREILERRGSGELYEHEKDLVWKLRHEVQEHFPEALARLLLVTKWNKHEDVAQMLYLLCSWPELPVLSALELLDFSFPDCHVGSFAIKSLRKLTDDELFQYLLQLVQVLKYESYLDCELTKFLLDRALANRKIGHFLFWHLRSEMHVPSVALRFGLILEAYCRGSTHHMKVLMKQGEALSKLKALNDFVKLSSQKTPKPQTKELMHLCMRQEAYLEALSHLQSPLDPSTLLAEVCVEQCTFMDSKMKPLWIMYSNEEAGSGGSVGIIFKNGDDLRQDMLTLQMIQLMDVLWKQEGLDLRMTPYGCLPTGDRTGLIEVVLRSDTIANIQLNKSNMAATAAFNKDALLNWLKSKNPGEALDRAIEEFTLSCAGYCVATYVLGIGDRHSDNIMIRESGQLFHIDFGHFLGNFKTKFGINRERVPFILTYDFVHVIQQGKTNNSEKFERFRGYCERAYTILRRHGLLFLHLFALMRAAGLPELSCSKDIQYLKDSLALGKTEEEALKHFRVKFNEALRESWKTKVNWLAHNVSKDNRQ

[23] = Antiplatelet activity against dog platelet assessed as inhibition of ADP-induced whole blood aggregation by impedance aggregometry; settings: Canis lupus familiaris
Canis familiaris [24] = test: Inhibition of ADP-induced platelet aggregation in iv dosed Beagle dog assessed as bleeding time; type: organism-based, Canis lupus familiaris; settings: in vivo; procedure, shortened: as §4
CHO = test: Inhibition of human IKs channel expressed in CHO cells at 20.4 +/- 2.4 uM by patch clamp assay; type: cell-based
[25] = biological target: Voltage-dependent calcium channel subunit alpha-2/delta-1 (Homo sapiens) (UniProt P54289); test: Inhibition of human CACNA2D1 channel expressed in CHO cells at 20.4 +/- 2.4 uM by patch clamp assay; type: cell-based
[26] = biological target: Phosphatidylinositol 4,5-bisphosphate 3-kinase catalytic subunit gamma isoform (Homo sapiens, UniProt P48736); test: Inhibition of human recombinant PI3Kgamma assessed as PIP3 production by AlphaScreen assay
[27] = biological target: Voltage-gated inwardly rectifying potassium channel KCNH2 (Homo sapiens, UniProt Q12809); test: Inhibition of human ERG channel expressed in CHO cells at 20.4 +/- 2.4 uM by patch clamp assay; type: cell-based
[28] = biological target: Voltage-dependent T-type calcium channel subunit alpha-1H (Homo sapiens) (UniProt O95180); test: Inhibition of human Cav3.2 channel expressed in CHO cells at 20.4 +/- 2.4 uM by patch clamp assay; type: cell-based

Sodium channel protein type 5 subunit alpha, sequence (Q14524 whole entry): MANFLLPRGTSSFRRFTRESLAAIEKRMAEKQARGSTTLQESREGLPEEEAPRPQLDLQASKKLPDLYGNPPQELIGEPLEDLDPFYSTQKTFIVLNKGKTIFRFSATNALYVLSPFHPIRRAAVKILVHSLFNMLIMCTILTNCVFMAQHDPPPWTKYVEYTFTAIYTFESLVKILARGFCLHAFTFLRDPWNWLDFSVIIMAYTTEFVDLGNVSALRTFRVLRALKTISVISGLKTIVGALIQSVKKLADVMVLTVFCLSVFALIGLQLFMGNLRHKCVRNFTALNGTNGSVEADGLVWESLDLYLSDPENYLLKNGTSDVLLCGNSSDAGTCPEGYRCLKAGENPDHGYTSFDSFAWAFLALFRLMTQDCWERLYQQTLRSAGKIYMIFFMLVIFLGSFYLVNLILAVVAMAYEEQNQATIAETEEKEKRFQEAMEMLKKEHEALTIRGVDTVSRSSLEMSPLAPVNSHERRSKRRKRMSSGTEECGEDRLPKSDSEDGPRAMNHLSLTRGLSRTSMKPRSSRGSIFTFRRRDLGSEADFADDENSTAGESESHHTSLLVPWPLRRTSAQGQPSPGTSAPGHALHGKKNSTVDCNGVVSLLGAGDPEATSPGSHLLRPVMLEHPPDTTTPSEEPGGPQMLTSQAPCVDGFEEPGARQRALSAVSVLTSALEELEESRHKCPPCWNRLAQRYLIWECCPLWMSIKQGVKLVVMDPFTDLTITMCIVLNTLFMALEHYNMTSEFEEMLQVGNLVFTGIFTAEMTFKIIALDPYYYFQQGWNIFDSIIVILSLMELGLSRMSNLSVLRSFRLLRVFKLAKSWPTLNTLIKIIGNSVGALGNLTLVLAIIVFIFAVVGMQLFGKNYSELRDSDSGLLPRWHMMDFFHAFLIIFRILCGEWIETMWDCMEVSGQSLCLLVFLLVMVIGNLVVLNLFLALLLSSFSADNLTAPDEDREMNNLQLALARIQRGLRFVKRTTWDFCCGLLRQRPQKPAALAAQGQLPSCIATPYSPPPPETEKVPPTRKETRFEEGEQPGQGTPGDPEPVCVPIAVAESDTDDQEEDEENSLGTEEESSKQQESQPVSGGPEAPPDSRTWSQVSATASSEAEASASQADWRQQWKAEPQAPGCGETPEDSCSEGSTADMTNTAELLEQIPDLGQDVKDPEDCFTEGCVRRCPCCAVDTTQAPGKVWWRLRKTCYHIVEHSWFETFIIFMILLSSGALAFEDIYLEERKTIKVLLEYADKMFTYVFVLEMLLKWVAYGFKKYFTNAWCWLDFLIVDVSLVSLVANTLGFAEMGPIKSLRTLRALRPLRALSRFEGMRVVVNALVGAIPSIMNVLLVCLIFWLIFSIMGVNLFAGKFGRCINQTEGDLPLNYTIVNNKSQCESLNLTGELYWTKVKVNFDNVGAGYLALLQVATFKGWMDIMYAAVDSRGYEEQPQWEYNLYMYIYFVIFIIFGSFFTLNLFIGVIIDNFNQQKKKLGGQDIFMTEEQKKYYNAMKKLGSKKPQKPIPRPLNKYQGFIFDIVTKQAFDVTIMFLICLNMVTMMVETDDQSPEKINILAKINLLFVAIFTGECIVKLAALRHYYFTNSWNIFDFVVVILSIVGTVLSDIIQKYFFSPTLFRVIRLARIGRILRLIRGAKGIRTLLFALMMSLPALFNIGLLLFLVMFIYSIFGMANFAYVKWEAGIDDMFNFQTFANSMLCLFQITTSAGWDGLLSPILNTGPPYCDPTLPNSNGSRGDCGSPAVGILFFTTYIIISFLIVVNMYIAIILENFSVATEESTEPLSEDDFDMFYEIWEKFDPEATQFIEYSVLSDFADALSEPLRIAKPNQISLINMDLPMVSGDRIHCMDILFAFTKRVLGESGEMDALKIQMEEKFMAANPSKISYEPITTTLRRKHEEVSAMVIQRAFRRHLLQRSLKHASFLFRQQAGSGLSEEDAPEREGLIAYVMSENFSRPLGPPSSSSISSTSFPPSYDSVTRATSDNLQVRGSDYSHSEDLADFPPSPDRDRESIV
Voltage-gated inwardly rectifying potassium channel KCNH2, sequence (Q12809 whole entry): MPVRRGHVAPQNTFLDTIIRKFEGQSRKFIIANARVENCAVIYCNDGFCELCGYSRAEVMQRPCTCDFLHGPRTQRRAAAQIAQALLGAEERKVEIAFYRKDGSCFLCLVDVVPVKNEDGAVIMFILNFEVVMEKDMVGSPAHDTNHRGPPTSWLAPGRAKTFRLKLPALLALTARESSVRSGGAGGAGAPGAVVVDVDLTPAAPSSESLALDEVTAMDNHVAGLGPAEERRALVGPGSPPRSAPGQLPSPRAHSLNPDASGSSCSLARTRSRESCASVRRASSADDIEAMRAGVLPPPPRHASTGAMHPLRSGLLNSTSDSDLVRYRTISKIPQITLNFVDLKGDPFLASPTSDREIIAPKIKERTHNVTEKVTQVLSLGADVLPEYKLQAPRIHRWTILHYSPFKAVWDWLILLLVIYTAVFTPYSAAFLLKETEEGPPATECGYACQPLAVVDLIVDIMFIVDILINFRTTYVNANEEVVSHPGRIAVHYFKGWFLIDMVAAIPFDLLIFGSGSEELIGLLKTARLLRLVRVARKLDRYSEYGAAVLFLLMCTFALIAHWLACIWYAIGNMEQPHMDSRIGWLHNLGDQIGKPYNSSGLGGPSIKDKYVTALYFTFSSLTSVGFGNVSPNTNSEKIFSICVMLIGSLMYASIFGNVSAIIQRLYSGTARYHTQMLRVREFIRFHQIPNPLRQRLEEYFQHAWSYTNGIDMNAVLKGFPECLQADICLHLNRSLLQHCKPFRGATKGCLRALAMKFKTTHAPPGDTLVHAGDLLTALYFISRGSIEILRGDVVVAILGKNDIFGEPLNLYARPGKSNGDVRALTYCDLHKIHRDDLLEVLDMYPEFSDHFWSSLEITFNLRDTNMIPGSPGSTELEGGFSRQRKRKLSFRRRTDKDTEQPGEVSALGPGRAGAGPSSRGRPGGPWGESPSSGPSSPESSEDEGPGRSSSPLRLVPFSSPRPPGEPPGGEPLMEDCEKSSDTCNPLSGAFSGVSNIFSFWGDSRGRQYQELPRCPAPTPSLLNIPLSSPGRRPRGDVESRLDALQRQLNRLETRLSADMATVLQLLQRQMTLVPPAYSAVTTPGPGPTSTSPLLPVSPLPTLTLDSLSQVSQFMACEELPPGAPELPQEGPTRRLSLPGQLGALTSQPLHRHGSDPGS
Voltage-dependent L-type calcium channel subunit beta-2 (Homo sapiens), sequence (Q08289 whole entry): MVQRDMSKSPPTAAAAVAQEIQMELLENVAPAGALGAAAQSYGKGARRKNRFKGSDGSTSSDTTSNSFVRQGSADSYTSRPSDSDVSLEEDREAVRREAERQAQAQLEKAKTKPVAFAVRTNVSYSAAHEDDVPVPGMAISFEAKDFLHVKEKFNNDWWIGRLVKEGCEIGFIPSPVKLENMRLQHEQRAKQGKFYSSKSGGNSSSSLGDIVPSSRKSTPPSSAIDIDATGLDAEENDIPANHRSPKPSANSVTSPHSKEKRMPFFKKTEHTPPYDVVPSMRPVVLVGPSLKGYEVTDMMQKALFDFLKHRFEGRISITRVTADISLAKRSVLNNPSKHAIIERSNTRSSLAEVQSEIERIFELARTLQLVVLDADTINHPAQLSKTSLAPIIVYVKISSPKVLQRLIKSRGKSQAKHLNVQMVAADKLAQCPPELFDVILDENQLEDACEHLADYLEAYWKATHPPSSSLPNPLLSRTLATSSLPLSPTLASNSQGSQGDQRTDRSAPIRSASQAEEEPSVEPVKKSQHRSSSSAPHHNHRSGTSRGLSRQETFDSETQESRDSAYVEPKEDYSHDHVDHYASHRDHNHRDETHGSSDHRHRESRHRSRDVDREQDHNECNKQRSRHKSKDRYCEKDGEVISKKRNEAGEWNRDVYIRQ
Voltage-dependent calcium channel subunit alpha-2/delta-1 (Homo sapiens), sequence (P54289 25-956 limits assumed): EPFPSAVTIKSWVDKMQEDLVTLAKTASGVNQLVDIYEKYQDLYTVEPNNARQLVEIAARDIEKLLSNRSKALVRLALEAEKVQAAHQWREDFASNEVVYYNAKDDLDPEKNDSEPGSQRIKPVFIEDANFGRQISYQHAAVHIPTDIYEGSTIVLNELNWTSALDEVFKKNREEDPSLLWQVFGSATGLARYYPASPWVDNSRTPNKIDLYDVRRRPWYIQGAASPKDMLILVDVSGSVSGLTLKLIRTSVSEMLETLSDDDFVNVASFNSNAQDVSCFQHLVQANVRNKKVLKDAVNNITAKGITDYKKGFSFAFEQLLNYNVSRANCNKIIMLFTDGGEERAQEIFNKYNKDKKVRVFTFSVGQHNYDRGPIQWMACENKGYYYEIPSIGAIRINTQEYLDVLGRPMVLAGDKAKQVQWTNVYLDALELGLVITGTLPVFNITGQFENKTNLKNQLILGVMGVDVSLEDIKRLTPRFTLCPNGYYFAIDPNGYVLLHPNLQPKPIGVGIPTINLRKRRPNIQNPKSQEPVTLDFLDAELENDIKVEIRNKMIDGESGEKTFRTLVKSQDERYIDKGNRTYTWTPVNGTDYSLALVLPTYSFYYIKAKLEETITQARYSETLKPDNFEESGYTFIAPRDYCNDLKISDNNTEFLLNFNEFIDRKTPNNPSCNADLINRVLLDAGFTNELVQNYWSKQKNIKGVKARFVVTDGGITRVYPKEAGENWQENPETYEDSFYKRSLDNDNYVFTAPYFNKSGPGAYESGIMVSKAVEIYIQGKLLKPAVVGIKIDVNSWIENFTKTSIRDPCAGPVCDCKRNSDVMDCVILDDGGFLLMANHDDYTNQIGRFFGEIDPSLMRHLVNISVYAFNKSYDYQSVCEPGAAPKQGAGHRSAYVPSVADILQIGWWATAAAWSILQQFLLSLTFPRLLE
Voltage-dependent calcium channel subunit alpha-2/delta-1 (Homo sapiens), sequence (P54289 957-1103 limits assumed): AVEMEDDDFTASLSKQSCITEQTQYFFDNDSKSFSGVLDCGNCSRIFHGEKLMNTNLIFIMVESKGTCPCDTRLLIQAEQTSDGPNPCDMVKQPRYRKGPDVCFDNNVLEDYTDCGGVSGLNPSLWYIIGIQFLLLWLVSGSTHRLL

## Cc1cc([C@@H](C)Nc2ccccc2C(=O)O)c2nc(N3CCOCC3)cc(=O)n2c1 [AZD-6482]
[1]
  Vd: 40 L
[2]
  fraction unbound at 18 h: 0.08
[3]
  Papp A→B at 10 µM: 18 ×10⁻⁶ cm/s
[4]
  fraction unbound at 18 h: 0.1
[5]
  Vd: 14 L/kg
[6]
  clearance: 17 mL/min/kg
[7]
  half-life at 2 µM: 40 min
[8]
  half-life: 5 min
[9]
  logD: 0.75
Hepatocyte
  Intrinsic clearance (CLint): 17.5 µL/min
[10]
  pIC50: 6.57
[11]
  solubility: 100 µM (≈ 40.8 µg/mL)
[12]
  pIC50: 6.55

## C[C@@H](Oc1ccccc1)c1cc(C(=O)N(C)CCO)cn2c(=O)cc(N3CCOCC3)nc12
[2]
  fraction unbound at 18 h: 0.26
Canis familiaris [13]
  fold change (FC): 3.5
[4]
  fraction unbound at 18 h: 0.42
[14]
  inhibition: inactive
[15]
  bioavailability: 31%
[16]
  inhibition (INH): Not Active
[5]
  Vd: 1.2 L/kg
[17]
  inhibition (INH): Not Active
[18]
  inhibition: inactive
[6]
  clearance: 8 mL/min/kg
Rattus norvegicus
  Activity: Non-toxic
[19]
  inhibition: inactive
Canis familiaris [20]
  EC80: 690 nM
[7]
  half-life at 2 µM: > 173 min
[21]
  inhibition (INH): Not Active
[22]
  pIC50: 6.40
[10]
  pIC50: 5.92
[11]
  solubility: > 1800 µM
[23]
  pIC50: 6.02
Canis familiaris [24]
  fold change (FC): 3.5
CHO
  inhibition: inactive
[25]
  inhibition: inactive
[12]
  pIC50: 6.68
[26]
  pIC50: 4.08
[27]
  inhibition (INH): Not Active
[28]
  inhibition: inactive
